From ChEMBL document CHEMBL4393678, “Novel Tetrahydroquinazolinamines as Selective Histamine 3 Receptor Antagonists for the Treatment of Obesity” (J Med Chem, 2019)
pEC50, pIC50, pKi: −log10 of the molar value. Calls of active or inactive are those of the source. The rule behind the calls is not given here.

Legend:
[1] = target: T1, Histamine H2 receptor (Homo sapiens, UniProt P25021); assay: Agonist activity at recombinant human Gs-coupled H2 receptor expressed in HEK293T cells assessed as inhibition of forskolin-stimulated cAMP accumulation at 10 uM preincubated for 10 to 15 followed by forskolin-stimulation by Glo-sensor assay relative to control; type: functional, cell-based; parameters: scale not given: the % may be the effect or the level left
T1 sequence (P25021 whole entry): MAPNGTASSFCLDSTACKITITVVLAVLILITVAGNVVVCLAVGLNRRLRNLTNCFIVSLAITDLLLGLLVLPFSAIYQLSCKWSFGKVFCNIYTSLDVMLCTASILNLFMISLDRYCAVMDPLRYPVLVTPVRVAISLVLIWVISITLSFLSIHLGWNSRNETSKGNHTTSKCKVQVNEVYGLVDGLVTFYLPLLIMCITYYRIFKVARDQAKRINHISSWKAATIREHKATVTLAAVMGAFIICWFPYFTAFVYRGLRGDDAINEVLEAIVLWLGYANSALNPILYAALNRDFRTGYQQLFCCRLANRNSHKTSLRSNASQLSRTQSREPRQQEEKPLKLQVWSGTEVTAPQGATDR
Method in brief: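 HEK293T cells were transiently co-transfected with GloSensor-22F cAMP plasmid and human H2R plasmid, then held 15–18 h at 37 °C in 5% CO2. Cells were loaded with sodium luciferin (1 mg/ml) for 90 min. Agonist mode used 10 µM compound, with luminescence read directly after 10–15 min. Screening was in triplicate, scored as ≥50% change versus control.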

[2] = target: Histamine H4 receptor (Homo sapiens) (UniProt Q9H3N8); assay: Antagonist activity at recombinant human Gi-coupled H4 receptor expressed in HEK293T cells assessed as reduction in histamine-induced inhibition of forskolin-stimulated cAMP accumulation at 10 uM preincubated for 10 to 15 followed by histamine addition for 10 mins and subsequent forskolin-stimulation by Glo-sensor assay; type: functional, cell-based
Chain of Histamine H4 receptor (Homo sapiens) (Q9H3N8 whole entry): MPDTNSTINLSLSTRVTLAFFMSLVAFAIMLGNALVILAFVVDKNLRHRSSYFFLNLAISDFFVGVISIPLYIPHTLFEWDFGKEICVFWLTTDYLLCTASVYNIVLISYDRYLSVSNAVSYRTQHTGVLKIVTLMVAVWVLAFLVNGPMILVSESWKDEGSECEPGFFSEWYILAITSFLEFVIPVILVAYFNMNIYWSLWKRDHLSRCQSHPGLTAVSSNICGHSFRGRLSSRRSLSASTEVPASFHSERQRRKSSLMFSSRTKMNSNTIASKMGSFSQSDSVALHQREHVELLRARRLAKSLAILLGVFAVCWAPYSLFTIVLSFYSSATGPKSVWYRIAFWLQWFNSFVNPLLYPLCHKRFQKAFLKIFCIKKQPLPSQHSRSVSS

[3] = target: T1, Histamine H2 receptor; assay: Agonist activity at recombinant human Gs-coupled H2 receptor expressed in HEK293T cells assessed as inhibition of forskolin-stimulated cAMP accumulation preincubated for 10 to 15 followed by forskolin-stimulation by Glo-sensor assay; type: functional, cell-based; conditions: for pEC50: read-out: EC50
[4] = target: T2, Histamine H3 receptor (Homo sapiens, UniProt Q9Y5N1); assay: Antagonist activity at recombinant human Gi-coupled H3 receptor expressed in HEK293T cells assessed as reduction in histamine-induced inhibition of forskolin-stimulated cAMP accumulation preincubated for 10 to 15 followed by histamine addition for 10 mins and subsequent forskolin-stimulation by Glo-sensor assay; type: functional, cell-based
T2 sequence (Q9Y5N1 whole entry): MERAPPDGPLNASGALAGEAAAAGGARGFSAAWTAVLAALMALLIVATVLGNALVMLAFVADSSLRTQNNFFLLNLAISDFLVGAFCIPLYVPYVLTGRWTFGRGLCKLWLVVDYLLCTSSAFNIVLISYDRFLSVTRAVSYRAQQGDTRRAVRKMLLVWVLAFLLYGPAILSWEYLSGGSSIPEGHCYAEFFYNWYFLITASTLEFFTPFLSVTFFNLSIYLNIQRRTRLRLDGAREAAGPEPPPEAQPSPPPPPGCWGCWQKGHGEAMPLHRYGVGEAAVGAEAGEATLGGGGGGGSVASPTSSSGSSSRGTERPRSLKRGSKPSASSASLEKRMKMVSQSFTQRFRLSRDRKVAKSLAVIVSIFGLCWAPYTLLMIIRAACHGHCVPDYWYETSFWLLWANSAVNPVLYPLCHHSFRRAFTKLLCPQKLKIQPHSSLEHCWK

[5] = target: Histamine H1 receptor (Homo sapiens) (UniProt P35367); assay: Agonist activity at H1R (unknown origin) expressed in HEK293 cells harboring luc2P/NFAT-RE plasmid at 10 uM after 6 to 8 hrs by luciferase reporter gene assay; type: cell-based
Chain of Histamine H1 receptor (Homo sapiens) (P35367 whole entry): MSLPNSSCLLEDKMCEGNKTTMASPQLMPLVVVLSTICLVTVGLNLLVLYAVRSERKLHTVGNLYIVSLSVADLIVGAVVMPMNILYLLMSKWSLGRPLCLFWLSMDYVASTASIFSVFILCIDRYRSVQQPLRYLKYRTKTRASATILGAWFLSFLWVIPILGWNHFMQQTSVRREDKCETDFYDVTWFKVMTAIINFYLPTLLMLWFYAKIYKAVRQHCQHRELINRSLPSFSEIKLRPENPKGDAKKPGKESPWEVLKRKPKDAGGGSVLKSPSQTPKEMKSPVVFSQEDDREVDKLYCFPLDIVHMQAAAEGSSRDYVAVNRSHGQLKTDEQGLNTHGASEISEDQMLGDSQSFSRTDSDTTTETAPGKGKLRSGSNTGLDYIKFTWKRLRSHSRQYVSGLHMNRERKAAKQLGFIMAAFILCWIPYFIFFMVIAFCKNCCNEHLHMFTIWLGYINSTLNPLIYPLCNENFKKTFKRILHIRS
Method in brief: (§1)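 NFAT-RE luciferase assay in HEK293T cells transiently co-transfected with luc2P/NFAT-RE plasmid and receptor plasmid. Cells plated in DMEM and incubated overnight at 37 °C, 5% CO₂. Compounds and reference ligands applied for 6-8 h. Luciferase read after adding Bright-Glo substrate (1 mg/ml final).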

[6] = target: Histamine H4 receptor (Homo sapiens) (UniProt Q9H3N8); assay: Agonist activity at recombinant human Gi-coupled H4 receptor expressed in HEK293T cells assessed as inhibition of forskolin-stimulated cAMP accumulation at 10 uM preincubated for 10 to 15 followed by forskolin-stimulation by Glo-sensor assay; type: functional, cell-based
[7] = target: Histamine H1 receptor (Homo sapiens) (UniProt P35367); assay: Antagonist activity at H1R (unknown origin) expressed in HEK293 cells harboring luc2P/NFAT-RE plasmid at 10 uM after 6 to 8 hrs by luciferase reporter gene assay; type: cell-based; method in brief: as §1
[8] = target: T3, Cholecystokinin receptor type A (Homo sapiens, UniProt P32238); assay: Displacement of [I125]bolton hunter-CCK-8S from recombinant human CCK1 receptor expressed in stable CHO cells measured after 1 to 2 hrs by microscintillation counting method; type: cell-based
T3 sequence (P32238 whole entry): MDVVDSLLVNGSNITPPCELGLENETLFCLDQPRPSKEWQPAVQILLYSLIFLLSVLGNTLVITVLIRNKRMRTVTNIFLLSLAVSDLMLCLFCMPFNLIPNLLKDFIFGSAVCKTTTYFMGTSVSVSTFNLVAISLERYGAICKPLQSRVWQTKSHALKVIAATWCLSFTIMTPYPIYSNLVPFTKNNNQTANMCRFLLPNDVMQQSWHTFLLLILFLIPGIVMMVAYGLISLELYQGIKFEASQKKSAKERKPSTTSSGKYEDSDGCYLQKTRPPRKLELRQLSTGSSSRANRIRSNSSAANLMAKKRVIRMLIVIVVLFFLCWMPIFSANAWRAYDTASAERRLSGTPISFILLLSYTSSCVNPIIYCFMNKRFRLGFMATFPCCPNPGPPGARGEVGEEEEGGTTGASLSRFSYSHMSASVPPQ

[9] = tested on: Mus musculus; assay: Anti-obesity activity in high fat diet-induced obese C57BL/6J mouse model assessed as reduction in body weight at 10 mg/kg, po; type: functional, organism-based; conditions: TDE = time-dependent effect
Method in brief: (§2)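 Male C57BL/6J mice (6–8 weeks, 22–25 g) on high-fat diet, with a normal-chow group included. Daily chronic oral dosing against vehicle for six weeks. Percent body weight change followed over the treatment days, and net body weight change taken at six weeks. n=5-6 per group. Two-way ANOVA, or one-way ANOVA with Newman-Keuls test.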

[10] = tested on: Mus musculus; assay: Anti-obesity activity in high fat diet-induced obese C57BL/6J mouse model assessed as reduction in body fat mass at 10 mg/kg, po measured after 6 weeks relative to control by NMR-based magnetic resonance imaging analysis; type: functional; parameters: scale not given: the % may be the effect or the level left
Method in brief: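 Male C57BL/6J mice on high-fat diet dosed orally for six weeks against a vehicle-treated high-fat diet group and a chow group. Body composition (fat mass, lean mass, % body fat) measured by EchoMRI live scanning. n=5-6. One-way ANOVA with Newman-Keuls test.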

[11] = tested on: Mus musculus; assay: Anti-obesity activity in high fat diet-induced obese C57BL/6J mouse model assessed as change in body weight at 10 mg/kg, po measured after 6 weeks (reference value: 3.86 +/- 0.99 g); type: functional; method in brief: as §2
[12] = tested on: Mus musculus; assay: Anorexic effect in high fat diet-induced obese C57BL/6J mouse model assessed as reduction in cumulative food intake at 10 mg/kg, po pretreated for 30 mins followed by food addition measured after 4 hrs relative to control; type: functional; parameters: scale not given: the % may be the effect or the level left
Method in brief: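 Male C57BL/6J mice on high-fat diet, starved 12 h (8 am–8 pm) with water available, housed singly. Oral dose in 5% gum acacia in normal saline, vehicle group alongside. Food given 30 min after dosing, and cumulative intake measured over the 4 h night phase (9 pm–1 am). One-way ANOVA with Newman-Keuls test.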

[13] = target: T2, Histamine H3 receptor; assay: Displacement of [3H]N-alpha-methylhistamine from recombinant human H3 receptor expressed in HEK293T cells measured after 90 mins by liquid scintillation counting method; type: cell-based
[14] = tested on: Mus musculus; assay: Anorexic effect in 12 hrs fasted db/db-induced obese C57BL/6J mouse model assessed as reduction in cumulative food intake at 20 mg/kg, ip pretreated for 30 mins followed by food addition measured after 4 hrs; type: functional, organism-based

Compound | Activity [1] [%] | inhibition [2] | pEC50 [3] | pIC50 [4] | Activity [5] | Activity [6] | inhibition [7] | pIC50 [8] | EC50 [3] | Activity [9] | Activity [10] [%] | Activity [11] [g] | Activity [12] [%] | EC50 ([3]; read-out: pEC50 (converted)) [µM] | pKi [13] | Activity [14]
COc1cccc(-c2nc(N)nc3c2CCCC3C)c1 (stereo unspecified) | 50 | inactive | 6.60 | 7.15 | inactive | inactive | inactive |  |  |  |  |  |  |  |  | 
CC1CCCc2c(-c3ccc(Cl)cc3)nc(N)nc21 (stereo unspecified) | 50 | inactive | 7.10 | 6.05 | inactive | inactive | inactive |  |  |  |  |  |  |  |  | 
Cc1ccc(-c2nc(N)nc3c2CCCC3C)cc1 (stereo unspecified) | 50 | inactive | 6.06 | 5.53 | inactive | inactive | inactive |  |  |  |  |  |  |  |  | 
COc1ccc(-c2nc(NC(=O)c3cc4ccccc4n3CC(=O)O)ncc2CC2CCCCC2)c(OC)c1 |  |  |  |  |  |  |  | > 7.30 |  |  |  |  |  |  |  | 
CC1CCCc2c(-c3cccc(O)c3)nc(N)nc21 (stereo unspecified) | < 50 | inactive |  | 5.34 | inactive | inactive | inactive |  | Not Active |  |  |  |  |  |  | 
C[C@H]1CNCCc2ccc(Cl)cc21 [LORCASERIN] |  |  |  |  |  |  |  |  |  | Tde | 22.4 | 0.95 | 40 |  |  | 
CC1CCCc2c(-c3ccc(F)cc3)nc(N)nc21 (stereo unspecified) |  | inactive | 7.10 | 6.25 | inactive | inactive | inactive |  |  |  |  |  |  |  |  | 
CC1CCCc2c(-c3cccc(Br)c3)nc(N)nc21 (stereo unspecified) | 50 | inactive | 6.08 | 7.05 | inactive | inactive | inactive |  |  |  |  |  |  | 0.316 |  | 
CC1CCCc2c(-c3cccnc3)nc(N)nc21 (stereo unspecified) | < 50 | inactive |  | 5.17 | inactive | inactive | inactive |  | Not Active |  |  |  |  |  |  | 
c1ccc(CNc2ccnc(Nc3ccc(OCCN4CCCCC4)cc3)n2)cc1 |  |  |  |  |  |  |  |  |  |  |  |  |  |  | 8.35 | 
CCCCc1cc(-c2ccc(OC)cc2)nc(N)n1 |  | inactive | 5.29 | 5.35 | inactive | inactive | inactive |  |  |  |  |  |  | 5.25 |  | 
Cc1ccc(C2(O)CCN(c3nc(C)nc4ccsc34)CC2)nc1 |  |  |  |  |  |  |  |  |  |  |  |  |  |  | 8.22 | 
CC1CCCc2c(-c3ccccc3)nc(N)nc21 (stereo unspecified) | 50 | inactive | 7.00 | 5.89 | inactive | inactive | inactive |  |  |  |  |  |  |  |  | 
CC(N)(Cc1cnc[nH]1)C(=O)O (racemic) |  |  |  |  |  |  |  |  |  |  |  |  |  |  |  | inactive
CC1CCCc2c(-c3ccc(C#N)cc3)nc(N)nc21 (stereo unspecified) | < 50 | inactive |  | 5.26 | inactive | inactive | inactive |  | Not Active |  |  |  |  |  |  | 
CC1CCCc2c1nc(N)nc2C1CCCCC1 (stereo unspecified) | 50 | inactive | 6.44 | 6.62 | inactive | inactive | inactive |  |  |  |  |  |  |  |  | 
COc1ccc(-c2nc(N)nc3c2CCCC3)cc1 |  | inactive | 5.86 | 5.56 | inactive | inactive | inactive |  |  |  |  |  |  | 1.29 |  | 
COc1ccc(-c2nc(N)nc3c2CC(C)CC3)cc1 (stereo unspecified) | 50 | inactive | 5.67 | 5.33 | inactive | inactive | inactive |  |  |  |  |  |  |  |  | 
CC1CCCc2c(-c3ccc(Br)cc3)nc(N)nc21 (stereo unspecified) | < 50 | inactive |  | 5.51 | inactive | inactive | inactive |  | Not Active |  |  |  |  |  |  | 
CC1CCCc2c(-c3cccc4ccccc34)nc(N)nc21 (stereo unspecified) | < 50 | inactive |  | 5.57 | inactive | inactive | inactive |  | Not Active |  |  |  |  |  |  | 
CC1CCCc2c(-c3ccc([N+](=O)[O-])cc3)nc(N)nc21 (stereo unspecified) | 50 | inactive | 5.28 | 4.91 | inactive | inactive | inactive |  |  |  |  |  |  | 5.37 |  | 
